The conditions of series [1]: in mice; cited from earlier work.
The conditions of series [2]: in rabbits, estimated; cited from earlier work.
The conditions of series [3]: in rats; cited from earlier work.
The conditions of series [4]: in humans; cited from earlier work.
Series [5] has as its system BGC-823 gastric cancer xenografts. Put plainly: Tumor growth assay, BGC-823 xenograft. In kind it is in vivo, BALB/c nude mice. As to conditions: dosing from day 7, sacrificed day 28, n = 6. The gist of the method: (§1)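 Female BALB/c nude mice, 4–5 weeks old and housed SPF, were implanted s.c. in the right flank with BGC-823 or HT-29 cells. At 100 mm3 tumours, mice were randomised into 7 groups. Arms were PBS, reference agents (80 mg/kg/7d; 5 mg/kg/7d) and test peptides at 5 mg/kg daily or every 4 days. Body weight and tumour volume were tracked; tumours were weighed at sacrifice; n = 6, mean ± SD.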

Series [6] deals with HT-29 colon cancer xenografts. Kind of series: Tumor growth assay, HT-29 xenograft. In kind it is in vivo, BALB/c nude mice. As to conditions: dosing from day 7, sacrificed day 28, n = 6. The gist of the method:
as §1

The subject of series [7] is zebrafish embryo subintestinal vessels (SIVs). Put plainly: Zebrafish angiogenesis model. In kind it is in vivo. To be noted: yolk sac microinjection at 2 dpf, read at 3 dpf, 10 zebrafish per group analysed. The gist of the method: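 Transgenic zebrafish received test peptide by yolk-sac microinjection at 2 dpf, 30 embryos per group, with a positive control included. After a further 24 h, 10 embryos per group were randomly chosen. Fluorescent subintestinal vessels were imaged and SIV area was quantified by image analysis (mean ± SD, three to four independent experiments).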

Data on three molecules can be found in PMC5928873 (Theranostics, 2018).

For orientation: half-life means how long it takes for the measured level to halve.

Like-named read-outs stand apart in the source and are kept apart here.

Take Albumin: the half-life in series [1] is 24 h; in series [2], 133 h; in series [3] it was 45.6 h; in series [4], 456 h.
Take `O=P1(N(CCCl)CCCl)NCCCO1` (stereo not drawn) [CTX, Cyclophosphamide]: in series [5] (80 mg/kg/7d, positive group), the “inhibition rate on BGC-823 xenografts” value worked out at 65.9%. In addition, the “inhibition rate on HT-29 xenograft” value in series [6] (80 mg/kg/7d, positive group) is recorded as 78.02%.
As to “Avastin: recombinant humanized monoclonal IgG1 antibody against VEGF-A”, in series [5] (5 mg/kg/7d), the “inhibition rate on BGC-823 xenografts” value is on record as 79.54%. Also, the “inhibition rate on HT-29 xenograft” value in series [6] (5 mg/kg/7d) is 77.91%. Further, the “angiogenesis of SIV plexus in zebrafish embryos (SIV area)” value in series [7] is “inhibited the angiogenesis of SIV plexus”.
